In ChEMBL document CHEMBL2021883, “Amino acid, dipeptide and pseudodipeptide conjugates of ring-substituted 8-aminoquinolines: synthesis and evaluation of anti-infective, β-haematin inhibition and cytotoxic activities” (Eur J Med Chem, 2012):
Converted amounts (≈) assume the structure as drawn. The source made the active and inactive calls. Unless noted, no cut-off for these calls is given here.

Legend:
[1] = system: Plasmodium falciparum; assay: Antimalarial activity against chloroquine-sensitive Plasmodium falciparum D6 assessed as plasmodial LDH activity; format: functional, organism-based
[2] = system: Plasmodium falciparum; assay: Antimalarial activity against chloroquine-resistant Plasmodium falciparum W2 assessed as plasmodial LDH activity; format: functional, organism-based
[3] = system: Vero; assay: Cytotoxicity against african green monkey Vero cells upto 23.8 […] by neutral dye assay; format: cell-based, Chlorocebus sabaeus
Summary of the method: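 Vero monkey kidney cells were exposed to compound up to a highest concentration of 23.8, with viability read by neutral red uptake.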

[4] = Inhibition of beta-hematin formation; format: functional
[5] = system: Leishmania donovani; assay: Antileishmanial activity against Leishmania donovani promastigote by Alamar Blue assay; format: functional, organism-based
[6] = system: Staphylococcus aureus; assay: Antimicrobial activity against Staphylococcus aureus ATCC 29213 by CLSI method; format: functional, organism-based
[7] = system: Staphylococcus aureus; assay: Antimicrobial activity against methicillin-resistant Staphylococcus aureus ATCC 43300 by CLSI method; format: functional, organism-based
[8] = system: Mycobacterium intracellulare; assay: Antimicrobial activity against Mycobacterium intracellulare ATCC 23068 by Franzblau method; format: functional, organism-based
[9] = system: Escherichia coli; assay: Antimicrobial activity against Escherichia coli ATCC 35218 by CLSI method; format: functional, organism-based
[10] = system: Pseudomonas aeruginosa; assay: Antimicrobial activity against Pseudomonas aeruginosa ATCC 27853 by CLSI method; format: functional, organism-based
Summary of the method: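 Antibacterial testing used CLSI/NCCLS broth dilution for aerobically growing bacteria, with 20 as the highest test concentration.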

[11] = system: Aspergillus fumigatus; assay: Antifungal activity against Aspergillus fumigatus; format: functional, organism-based
Summary of the method: (§1)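 Yeasts and A. fumigatus were tested by broth microdilution following the NCCLS antifungal standards. The highest test concentration was 20.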

[12] = system: Cryptococcus neoformans; assay: Antifungal activity against Cryptococcus neoformans; format: functional, organism-based; summary of the method: as §1
[13] = system: Cryptococcus neoformans; assay: Fungicidal activity against Cryptococcus neoformans at 20 ug/ml; format: functional, organism-based
Summary of the method: (§2)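 Broth dilution antifungal testing followed the NCCLS reference method for yeasts, with 20 as the highest test concentration. MIC was the lowest concentration with no detectable growth. MFC was the lowest concentration killing the organism.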

[14] = system: Candida albicans; assay: Antifungal activity against Candida albicans at 20 ug/ml; format: functional, organism-based; summary of the method: as §2
[15] = system: Candida albicans; assay: Fungicidal activity against Candida albicans at 20 ug/ml; format: functional, organism-based; summary of the method: as §2
[16] = system: Nakaseomyces glabratus; assay: Antifungal activity against Candida glabrata at 20 ug/ml; format: functional, organism-based; summary of the method: as §2
[17] = system: Nakaseomyces glabratus; assay: Fungicidal activity against Candida glabrata at 20 ug/ml; format: functional, organism-based; summary of the method: as §2
[18] = system: Pichia kudriavzevii; assay: Antifungal activity against Candida krusei at 20 ug/ml; format: functional, organism-based; summary of the method: as §2
[19] = system: Pichia kudriavzevii; assay: Fungicidal activity against Candida krusei at 20 ug/ml; format: functional, organism-based; summary of the method: as §2
[20] = Selectivity index, ratio of IC50 for african green monkey Vero cells to IC50 for chloroquine-sensitive Plasmodium falciparum D6; format: toxicity, cell-based; conditions: Vero cells versus Plasmodium falciparum D6, read-out: Ratio IC50
[21] = Selectivity index, ratio of IC50 for african green monkey Vero cells to IC50 for chloroquine-resistant Plasmodium falciparum W2; format: toxicity, cell-based; conditions: Vero cells versus Plasmodium falciparum W2, read-out: Ratio IC50
[22] = system: Plasmodium berghei; assay: Antimalarial activity against Plasmodium berghei blood-schizont in mouse malaria model assessed as disease curative activity at 100 mg/kg, po after 60 days; format: functional
Summary of the method: (§3)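 P. berghei-infected mice, 6 per group, received compound orally once daily for 4 days at 10, 25, 50 or 100 mg/kg/day. "Active" meant all treated animals were parasitaemia-negative up to D+7. "Curative" meant complete parasite elimination with survival to D+60. Outcomes were recorded as cured/total.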

[23] = system: Plasmodium berghei; assay: Antimalarial activity against Plasmodium berghei blood-schizont in mouse malaria model assessed as elimination of parasitemia at 25 mg/kg, po for 4 days for 4 days measured after 7 days; format: functional, organism-based; set-up: dose 25 mg/kg; summary of the method: as §3
[24] = system: Plasmodium berghei; assay: Antimalarial activity against Plasmodium berghei blood-schizont in mouse malaria model assessed as elimination of parasitemia at 50 mg/kg, po for 4 days for 4 days measured after 7 days; format: functional, organism-based; set-up: dose 50 mg/kg; summary of the method: as §3
[25] = system: Plasmodium berghei; assay: Antimalarial activity against Plasmodium berghei blood-schizont in mouse malaria model assessed as elimination of parasitemia at 10 mg/kg, po for 4 days for 4 days measured after 7 days; format: functional, organism-based; set-up: dose 10 mg/kg; summary of the method: as §3
[26] = Ratio of chloroquine IC50 to compound IC50 for inhibition of beta-hematin formation
[27] = Plasmodium falciparum, D6, read-out: IC50
[28] = Plasmodium falciparum, W2, read-out: IC50

SMILES | IC50 [3] | IC50 [4] [µM] | IC50 [5] | IC90 [5] | Activity [6] | Activity [7] | Activity [8] | Activity [9] | Activity [10] | Activity [11] | IC50 [12] [µg/mL] | MIC [12] [µg/mL] | Activity [14] | Activity [15] | IC50 [1, 27] [µg/mL] | IC50 [2, 28] [µg/mL] | selectivity ratio [20] | selectivity ratio [21] | Activity [22] [%] | Activity [23] | other results
COc1cc(NC(C)CCCNC(=O)CC[C@@H](NC(=O)[C@H](N)CCCCN)C(=O)O)c2nc(C(C)(C)C)ccc2c1 (some centres not stated) | Non-toxic | > 1000 | Not Active | inactive | inactive | inactive | inactive | inactive | inactive | inactive | 15.2 (≈ 26.5 µM) | 20 (≈ 34.9 µM) | inactive | inactive |  |  |  |  |  |  | IC50 [1]: Not Active; IC50 [2]: Not Active; Activity [13]: inactive; Activity [16]: inactive; Activity [17]: inactive; Activity [18]: inactive; Activity [19]: inactive
COc1cc(NC(C)CCCNC(=O)[C@H](CCCCN)NC(=O)[C@@H](N)CCCCN)c2ncccc2c1 (some centres not stated) | Non-toxic | 618 | Not Active | inactive | inactive | inactive | inactive | inactive | inactive | inactive | 7 (≈ 13.6 µM) | 10 (≈ 19.4 µM) | inactive | inactive | 2 (≈ 3.88 µM) | 2.8 (≈ 5.43 µM) | > 11.9 | > 8.5 | 100 | Active | Activity [24]: Active; Activity [25]: Active; MFC [12]: 20 µg/mL (≈ 38.8 µM)
COc1cc(NC(C)CCCNC(=O)C[C@H](NC(=O)[C@@H](N)CCCCN)C(=O)O)c2ncccc2c1 (some centres not stated) | Non-toxic | 5.8 | Not Active | inactive | inactive | inactive | inactive | inactive | inactive |  |  |  |  |  | 0.13 (≈ 0.259 µM) | 0.26 (≈ 0.517 µM) | > 183 | > 91.5 | 100 | Active | Ratio IC50 [26]: 16; Activity [24]: Active; Activity [25]: Active
